In the library only some 2% were active in any assay of this set; here they are far more common.
UCH37 DUB inh: inhibitors of human UCH37 deubiquitinase, primary screen, biochemical, Ub-AMC cleavage, fluorescence; purified proteasome/UCH37; inhibition, % (no concentration beside the values); Ubiquitin carboxyl-terminal hydrolase isozyme L5 (Homo sapiens), Q9Y5K5; 330,000 compounds, 0.33% hits;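 active = mean inhibition over replicate wells above about 20%, limit read from the data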;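 note: 0% = compound-free wells with enzyme and 100% = wells lacking proteasome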
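System: Proteasome-associated human UCH37 deubiquitinase; Input: 0.15 nM proteasome in added enzyme buffer; Also added: Ub-AMC substrate from 1 µM stock; Incubation: 30 min compound-proteasome preincubation then 25 min substrate reaction, room temperature; Detection: fluorescence, ex 355 nm, em 460 nm; Read-out: % inhibition of Ub-AMC cleavage fluorescence; Benchmarks: no-proteasome and no-compound wells.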
Apaf-1 inh: inhibitors of human Apaf-1 apoptosome, primary screen, biochemical, DEVD-Rh110 fluorescence, uHTS | 330,000 compounds, 0.71% hits | Apoptotic protease-activating factor 1 (Homo sapiens), O14727 | inhibition, % at 20 µM | reconstituted apoptosome caspase-3 activity; active = inhibition of at least 40% at 20 µM;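 note: plate controls were DMSO wells for no effect and DEVD-CHO caspase inhibitor wells for full effect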
Target sequence (O14727 whole entry, looked up): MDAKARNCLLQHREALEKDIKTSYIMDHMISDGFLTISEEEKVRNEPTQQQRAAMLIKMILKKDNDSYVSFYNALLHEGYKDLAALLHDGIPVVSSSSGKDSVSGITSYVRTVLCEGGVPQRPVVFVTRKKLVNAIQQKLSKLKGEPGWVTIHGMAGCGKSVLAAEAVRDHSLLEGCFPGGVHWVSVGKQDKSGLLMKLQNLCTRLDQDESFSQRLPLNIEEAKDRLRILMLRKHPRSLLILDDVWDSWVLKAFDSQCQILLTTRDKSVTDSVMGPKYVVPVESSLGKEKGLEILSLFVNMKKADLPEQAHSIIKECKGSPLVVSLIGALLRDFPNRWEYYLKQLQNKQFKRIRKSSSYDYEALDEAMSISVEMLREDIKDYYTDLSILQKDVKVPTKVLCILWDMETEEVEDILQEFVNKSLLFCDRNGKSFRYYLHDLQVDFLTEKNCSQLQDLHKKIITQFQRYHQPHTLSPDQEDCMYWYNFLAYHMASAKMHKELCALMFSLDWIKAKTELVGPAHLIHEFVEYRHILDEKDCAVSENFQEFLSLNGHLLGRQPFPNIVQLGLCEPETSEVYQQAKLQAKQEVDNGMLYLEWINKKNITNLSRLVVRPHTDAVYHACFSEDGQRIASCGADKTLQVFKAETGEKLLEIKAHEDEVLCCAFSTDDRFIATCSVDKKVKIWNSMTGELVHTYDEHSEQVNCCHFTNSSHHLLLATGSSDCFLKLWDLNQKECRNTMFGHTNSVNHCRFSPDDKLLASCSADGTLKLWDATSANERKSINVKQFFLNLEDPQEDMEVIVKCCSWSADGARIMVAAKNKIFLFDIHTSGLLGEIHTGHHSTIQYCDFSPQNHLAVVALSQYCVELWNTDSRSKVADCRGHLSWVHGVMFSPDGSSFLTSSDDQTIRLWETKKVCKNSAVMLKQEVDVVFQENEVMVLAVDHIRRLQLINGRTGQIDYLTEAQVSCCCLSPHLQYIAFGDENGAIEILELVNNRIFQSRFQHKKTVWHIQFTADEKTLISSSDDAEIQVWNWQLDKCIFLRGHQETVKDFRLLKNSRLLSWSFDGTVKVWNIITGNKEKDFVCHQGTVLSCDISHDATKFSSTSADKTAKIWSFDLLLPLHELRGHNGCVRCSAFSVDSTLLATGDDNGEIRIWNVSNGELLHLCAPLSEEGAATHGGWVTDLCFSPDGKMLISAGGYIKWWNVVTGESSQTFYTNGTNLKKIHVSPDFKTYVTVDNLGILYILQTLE
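Material: reconstituted apoptosome with Apaf-1, cytochrome c, caspase-9, procaspase-3, dATP; medium: pH 7.5 Hepes buffer with CHAPS, BSA, DTT; also added: cytochrome c and DEVD-Rh110 substrate; timing: 30 min plus 50 min, RT; signal: Rh110 fluorescence intensity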
PAD4 FP inh: human PAD4 inhibitors, primary screen, biochemical, fluorescence polarization, 1536-well format; recombinant PAD4, RCA probe fluorescence polarization; inhibition, % at 6.36 µM; 330,000 compounds, 0.41% hits;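 active = percent inhibition above a cutoff equal to the mean of all tested compounds plus 3 SD, cut at about 15% in these data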;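 note: 0% = PAD4 with RCA probe and DMSO and 100% = probe without PAD4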
Fh CTSL1 inh: Fasciola hepatica cathepsin L1 inhibitors, primary screen, counter-screen for PFM18AAP inhibitor project, biochemical, QFRET, fluorogenic peptide substrate; recombinant F. hepatica cathepsin L1, Z-Leu-Arg-MCA fluorescence; inhibition, % at 5.96 µM; 300,000 compounds, 0.49% hits; AID 1906, 2009;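 active = inhibition above the mean of all tested compounds plus 3 SD, set per screening campaign, cut at about 17% in these data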;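 note: 0% = plate median of test compound wells and 100% = 1 µM Z-Phe-Ala-diazomethylketone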
GSTO1 inh: inhibitors of recombinant GSTO1, primary screen, counter-screen for RBBP9 inhibitor project, biochemical, fluorescence polarization | AID 1974, 2009 | inhibition, % at 5.96 µM | 300,000 compounds, 1.1% hits | Glutathione S-transferase omega-1 (Homo sapiens), P78417 | activity-based probe fluorescence polarization;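 active = inhibition above the campaign mean inhibition plus 3 SD, cut at about 35% in these data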;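 note: 0% = GSTO1-1 with DMSO and 100% = wells lacking GSTO1-1 enzyme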
PP5 primary: PP5 phosphatase inhibitors, primary screen, biochemical, fluorescence; Serine/threonine-protein phosphatase 5 (Homo sapiens), P53041; inhibition, % at 6.7 µM; 320,000 compounds, 0.18% hits; purified PP5c, OMFP substrate fluorescence;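 active = inhibition above the campaign's mean inhibition across all tested compounds plus 3 SD, cut at about 9.5% in these data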;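 note: 0% = DMSO only and 100% = 100 µM cantharidin control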
GSTO1 inh conf: GSTO1 inhibitor hit confirmation, counter-screen for RBBP9 inhibitor project, biochemical, fluorescence polarization, triplicate; shares compounds with GSTO1 inh; recombinant GSTO1, probe fluorescence polarization; inhibition, % at 5.96 µM; 2,400 compounds, 54% hits;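 active = inhibition above the primary screen's cutoff, its mean inhibition plus 3 SD, cut at about 35% in these data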;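 note: loss of polarization as inhibitors block binding of rhodamine sulfonate ester activity probe; 0% = GSTO1 with DMSO and 100% = wells lacking GSTO1 enzyme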
PP5 conf: PP5 phosphatase inhibitors, confirmation, biochemical, fluorescence, human; inhibition, % at 6.7 µM; 460 compounds, 22% hits; shares compounds with PP5 primary; Purified PP5, fluorogenic phosphatase substrate; in the data active = inhibition above about 9.5%
PP1 inh counter: PP1 phosphatase inhibitors, counter-screen for PP5 inhibitor project, biochemical, fluorescence, triplicate. shares compounds with PP5 primary. PP1 enzyme, fluorescent phosphatase substrate. inhibition, % at 6.7 µM. 460 compounds, 4% hits. AID 2355, 2010; in the data active = inhibition above about 16%
PAD4 FP conf: human PAD4 inhibitors, confirmation, biochemical, fluorescence polarization. recombinant PAD4, RCA probe fluorescence polarization. inhibition, % at 6.36 µM. AID 488796, 2010. shares compounds with PAD4 FP inh. 1,200 compounds, 28% hits;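 active = mean inhibition across replicates above the hit cutoff set by the earlier primary screen, cut at about 15% in these data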;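 note: inhibitors block active-site labeling by the probe so polarization falls; 0% = PAD4 with probe and DMSO and 100% = probe without PAD4 enzyme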
Apaf-1 inh conf: Apaf-1 inhibitors, single-dose retest, confirmation, biochemical, fluorescence, DEVD-Rh110, 20 µM; shares compounds with Apaf-1 inh; reconstituted apoptosome, caspase-3 DEVD-Rh110 fluorescence; inhibition, % at 20 µM; 1,800 compounds, 25% hits; AID 504614, 2011;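 active = mean inhibition of at least 40% at 20 µM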;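 note: plate controls were DMSO wells for no effect and DEVD-CHO caspase inhibitor control wells for full effect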
Rh110 interf inh: Rh110 fluorescence interference by putative Apaf-1 inhibitors, confirmation, artefact control for Apaf-1 inhibitor project, biochemical, 20 µM | quenched caspase reaction | AID 504615, 2011 | shares compounds with Apaf-1 inh | 1,800 tested, under 10 active | activation (fluorescence interference), % at 20 µM;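 active = signal rise of 40% or more at 20 µM, treated as a fluorescence artifact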
Apaf1 inh interf: fluorescence interference of Apaf-1 inhibitor hits, dose response, artefact control for Apaf-1 inhibitor project; shares compounds with Apaf-1 inh; fluorescence interference counterscreen, Apaf-1 assay format; IC50, µM; 460 tested, under 10 active; call rule not given here
Numbers without * were called inactive; i = inactive; · = not tested or not shown.

SMILES	UCH37 DUB inh	Apaf-1 inh	PAD4 FP inh	Fh CTSL1 inh	GSTO1 inh	PP5 primary	GSTO1 inh conf	Apaf-1 inh conf	Rh110 interf inh	others
CC(/C=C1\SC(=S)N(CCCC(=O)Nc2ccc(C(=O)O)cc2)C1=O)=C\c1ccccc1	1.9	33.1	-12.7	3.9	-20.4	-3.1	·	·	·
CCCC1CC(C)(/C(C)=N\NC(N)=S)OC1=O (configuration not stated)	·	4.3	-1.3	9.8	4.9	-0.8	·	·	·
CC1=NN(c2ccccc2)C(=O)/C1=C/N(C)C	5.8	-13.9	-9.6	4.1	8.4	8.5	·	·	·
CCN1CCN(C2=C(NS(=O)(=O)c3ccccc3)C(=O)c3ccccc3C2=O)CC1	11.6	82.5*	-12.4	9.3	49.3*	4.0	38.4*	41.8*	6.7	Apaf1 inh interf=>100
O=C(NC1CCCC1)c1ccc2nc(-c3ccco3)c(-c3ccco3)nc2c1	-81.1	44.5*	6.5	7.5	63.0*	-2.1	37.9*	19.3	-2.3
COC(=O)CCC(=O)OC1(C)C(=O)C=C2C=C(C3CC3)N(CCCCO)C=C2C1=O (configuration not stated)	5.2	63.7*	1.8	4.7	46.0*	13.6*	9.1	57.9*	2.2	PP5 conf=33.8*;PP1 inh counter=2.1;Apaf1 inh interf=>100
Cc1ccccc1C(=O)N1CCC(C(=O)N(C)CCOc2ccccc2)CC1	-0.5	26.7	-0.7	-2.3	1.7	0.4	·	·	·
CCCCCOC(=O)c1c(N)n(CCOC)c2nc3ccccc3nc12	i	94.0*	25.6*	-3.0	64.6*	5.0	18.3	27.2	13.1	PAD4 FP conf=-9.9
CC(=NNC(=O)c1sc(NS(=O)(=O)c2ccccc2)nc1C)c1ccccc1	4.7	·	·	·	·	·	·	·	·
NC(=S)NN=C/C=C/c1ccccc1	12.7	·	·	·	·	·	·	·	·
CC(=O)c1c2c3c(c(Br)ccc3n(C)c1=O)C(=O)c1ccccc1-2	·	14.4	19.7*	13.8	47.6*	2.7	28.4	·	·	PAD4 FP conf=7.6
Cc1ccc(C=NOC(=O)c2nn(C)cc2Cl)cc1	3.8	·	·	·	·	·	·	·	·
CN1CCc2cccc3c2[C@@H]1Cc1ccc(O)c(O)c1-3	-3.0	49.9*	-2.0	0.9	93.7*	1.6	13.5	24.7	14.1
Cc1nn(-c2ccccc2)c(Cl)c1C=NNC(=O)c1ccn[nH]1	3.0	·	·	·	·	·	·	·	·
Clc1ccc(NN=Cc2cccnc2)cc1	7.7	·	·	·	·	·	·	·	·
O=C(O)CCC(=NNC(=O)CNC(=O)c1ccc2c(c1)OCCO2)c1ccccc1	-2.2	·	·	·	·	·	·	·	·
CCOc1ccc2nc(N3CCCCCC3)sc2c1	-2.5	9.8	1.9	-1.0	10.0	1.9	·	·	·
Cc1ccc(S(=O)(=O)/N=C2/C=C(Sc3ncn[nH]3)C(=O)c3ccccc32)cc1	·	·	39.1*	106.6*	96.3*	12.8*	88.0*	·	·	PP5 conf=23.4*;PP1 inh counter=24.3*;PAD4 FP conf=9.8
Nc1cc2nc3ccccc3oc-2cc1=O	15.6	47.8*	27.7*	3.9	68.4*	4.3	50.0*	·	·	PAD4 FP conf=-1.3
CC(C)(C)OC(=O)[C@H](Cc1ccccc1)NC(=O)c1nc[nH]c1C(=O)NCc1ccccc1	1.3	23.3	1.0	1.6	5.7	6.5	·	·	·
CC(=NNC(=O)c1cc(C)oc1C)c1ccc(C)c([N+](=O)[O-])c1	3.2	·	·	·	·	·	·	·	·
COc1ccc(NC(=O)Nc2ccc(O)c3ccccc23)cc1	-19.3	51.7*	22.8*	-1.4	64.7*	4.4	5.8	16.1	-4.5	PAD4 FP conf=-2.1
CCCCCCc1cc2cc(C(=O)Nc3ccccc3OC)c(=O)oc2cc1O	·	6.1	3.5	-0.9	0.5	0.3	·	·	·
Cc1cc2c(N)cccc2nn1	·	96.8*	120.1*	-2.6	65.3*	0.3	109.8*	26.6	-0.2	PAD4 FP conf=-2.0
CSc1nc(N(C)C)nc(N(C)C#N)n1	-0.9	-7.7	-2.9	-3.3	4.5	-0.5	·	·	·
SMILES	UCH37 DUB inh	Apaf-1 inh	PAD4 FP inh	Fh CTSL1 inh	GSTO1 inh	PP5 primary	GSTO1 inh conf	Apaf-1 inh conf	Rh110 interf inh	others
CCN(CC)c1ccc(N=C2C(=O)Nc3ccccc32)cc1	·	47.0*	13.2	-2.9	85.0*	2.9	4.5	15.0	0.8
Nc1nc(C(F)(F)F)cc(=O)[nH]1	2.2	-7.1	-1.6	-7.8	4.1	0.5	·	·	·
CCc1nnc(NN=Cc2c(F)cccc2Cl)n1N	8.3	·	·	·	·	·	·	·	·
O=c1[nH]c(Nc2ccccc2Cl)cc2ccccc12	-14.8	98.1*	28.3*	15.0	39.9*	6.8	31.5	79.0*	13.8	PAD4 FP conf=8.6;Apaf1 inh interf=>100
CCN1CCN(C2=C(NS(=O)(=O)c3ccc(Br)cc3)C(=O)c3ccccc3C2=O)CC1	13.1	88.2*	8.7	20.2*	58.5*	1.4	30.2	46.5*	1.4	Apaf1 inh interf=>100
O=C1C2C3C=CC(C4CC34)C2C(=O)N1N=Cc1ccc(-c2ccccc2[N+](=O)[O-])o1 (configuration not stated)	5.8	·	·	·	·	·	·	·	·
Cc1cc(C)c2oc(C(=O)Nc3nnc(C(C)C)s3)cc(=O)c2c1	14.3	17.4	-2.1	1.5	-17.4	-1.4	·	·	·
